Experimental data from publication PMC10791108 (Journal of Enzyme Inhibition and Medicinal Chemistry, 2024).
Where two headings read alike, the source gives them in different places.

Tests used:
[1] = system: HCT-116; experiment: MTT drug sensitivity assay; assay type: cell-based; details: Homo sapiens, HCT-116, 72 h, read-out: In vitro growth inhibitory activity (IC50 ± SD) HCT-116
In short: (§1)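 ATCC lines were grown at 37 °C, 5% CO2 with 10% FBS and 2 mM L-glutamine (A549, MCF-7: RPMI-1640; HCT-116, U-2 OS: McCoy's 5A; U-87 MG: MEM; HEK293: DMEM). Test compound 0–50 µM for 72 h, then MTT 0.4 mg/ml in PBS, 3 h, 37 °C. Formazan dissolved in DMSO, absorbance 540 nm. IC50 relative to 1% v/v DMSO-treated cells; three independent runs.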

[2] = system: HCT-116; experiment: Clonogenic assay; assay type: cell-based, human; details: 24 h treatment, eight days culture, vs DMSO
In short: (§2)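 A549 or HCT-116 cells were seeded at 400 cells/well and exposed to a range of test compound concentrations for 24 h. After washing, cells were grown for eight days, then fixed in methanol and stained with 0.5% crystal violet. Colonies were counted and viability calculated relative to control. Mean ± SD of three independent experiments.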

[3] = system: A549; experiment: Annexin V-FITC/7-AAD apoptosis assay; assay type: cell-based, human; details: Annexin V/7-AAD
[4] = system: A549; experiment: Clonogenic assay; assay type: cell-based, human; details: 24 h treatment, eight days culture, vs DMSO
In short: as §2

[5] = system: HEK293; experiment: MTT drug sensitivity assay; assay type: cell-based; details: Homo sapiens, HEK293, 72 h, read-out: In vitro growth inhibitory activity (IC50 ± SD) HEK293
In short: as §1

[6] = system: U-2 OS; experiment: MTT drug sensitivity assay; assay type: cell-based; details: Homo sapiens, U2OS, 72 h, read-out: In vitro growth inhibitory activity (IC50 ± SD) U-2 OS
In short: as §1

[7] = target: T1, Topo IIα (Homo sapiens, UniProt P11388); experiment: pBR322 DNA relaxation assay; assay type: biochemical; details: for Inhibition of Topo IIα-mediated pBR322 relaxation: gel
T1 sequence (P11388 whole entry): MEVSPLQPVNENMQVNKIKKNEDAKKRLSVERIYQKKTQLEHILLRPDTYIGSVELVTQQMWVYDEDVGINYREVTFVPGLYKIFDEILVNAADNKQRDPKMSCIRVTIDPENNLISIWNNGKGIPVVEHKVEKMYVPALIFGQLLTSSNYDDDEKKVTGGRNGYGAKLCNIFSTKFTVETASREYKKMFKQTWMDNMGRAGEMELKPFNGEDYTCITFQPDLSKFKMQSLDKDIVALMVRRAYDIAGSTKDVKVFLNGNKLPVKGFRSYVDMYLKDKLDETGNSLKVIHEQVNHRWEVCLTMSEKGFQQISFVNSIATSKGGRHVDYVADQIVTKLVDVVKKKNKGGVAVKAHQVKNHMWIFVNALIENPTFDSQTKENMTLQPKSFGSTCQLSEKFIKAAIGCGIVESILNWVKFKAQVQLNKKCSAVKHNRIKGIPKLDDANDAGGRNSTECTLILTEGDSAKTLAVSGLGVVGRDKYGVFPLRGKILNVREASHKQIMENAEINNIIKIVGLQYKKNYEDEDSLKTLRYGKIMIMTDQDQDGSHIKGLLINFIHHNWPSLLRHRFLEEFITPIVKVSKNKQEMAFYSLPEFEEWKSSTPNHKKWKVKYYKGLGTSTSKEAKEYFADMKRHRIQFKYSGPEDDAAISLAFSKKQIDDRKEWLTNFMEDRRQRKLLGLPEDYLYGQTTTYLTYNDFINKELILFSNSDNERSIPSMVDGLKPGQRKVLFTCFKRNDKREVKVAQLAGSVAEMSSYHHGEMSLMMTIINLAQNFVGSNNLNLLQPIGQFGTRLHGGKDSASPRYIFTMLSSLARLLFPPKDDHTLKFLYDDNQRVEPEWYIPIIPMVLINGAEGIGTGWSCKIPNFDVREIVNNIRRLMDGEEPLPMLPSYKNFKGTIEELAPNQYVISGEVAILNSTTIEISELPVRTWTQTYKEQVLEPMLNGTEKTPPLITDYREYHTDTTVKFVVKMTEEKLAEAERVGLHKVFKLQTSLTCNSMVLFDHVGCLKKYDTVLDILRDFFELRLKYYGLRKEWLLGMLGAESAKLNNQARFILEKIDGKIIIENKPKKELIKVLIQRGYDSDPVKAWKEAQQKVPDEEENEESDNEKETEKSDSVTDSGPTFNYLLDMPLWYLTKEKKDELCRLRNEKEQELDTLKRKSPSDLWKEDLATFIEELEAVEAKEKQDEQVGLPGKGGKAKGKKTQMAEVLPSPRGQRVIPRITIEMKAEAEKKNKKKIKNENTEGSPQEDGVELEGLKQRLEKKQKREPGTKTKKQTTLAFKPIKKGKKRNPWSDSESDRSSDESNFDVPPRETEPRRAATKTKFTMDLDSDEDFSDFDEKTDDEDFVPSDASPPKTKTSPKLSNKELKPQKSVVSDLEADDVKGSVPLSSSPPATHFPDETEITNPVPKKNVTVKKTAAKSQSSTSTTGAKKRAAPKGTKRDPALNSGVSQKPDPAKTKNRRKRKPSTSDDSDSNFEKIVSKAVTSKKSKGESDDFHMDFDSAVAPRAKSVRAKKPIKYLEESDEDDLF

[8] = system: A549; experiment: Caspase-3/7 activation; assay type: cell-based, human; details: 24 h, equitoxic concentrations
[9] = system: HCT-116; experiment: TUNEL DNA fragmentation analysis; assay type: cell-based, human; details: 24 and 48 h; more pronounced than on A549
[10] = target: T2, human Topo IIβ (Homo sapiens, UniProt Q02880); experiment: pBR322 DNA relaxation assay; assay type: biochemical; details: gel
T2 sequence (Q02880 whole entry): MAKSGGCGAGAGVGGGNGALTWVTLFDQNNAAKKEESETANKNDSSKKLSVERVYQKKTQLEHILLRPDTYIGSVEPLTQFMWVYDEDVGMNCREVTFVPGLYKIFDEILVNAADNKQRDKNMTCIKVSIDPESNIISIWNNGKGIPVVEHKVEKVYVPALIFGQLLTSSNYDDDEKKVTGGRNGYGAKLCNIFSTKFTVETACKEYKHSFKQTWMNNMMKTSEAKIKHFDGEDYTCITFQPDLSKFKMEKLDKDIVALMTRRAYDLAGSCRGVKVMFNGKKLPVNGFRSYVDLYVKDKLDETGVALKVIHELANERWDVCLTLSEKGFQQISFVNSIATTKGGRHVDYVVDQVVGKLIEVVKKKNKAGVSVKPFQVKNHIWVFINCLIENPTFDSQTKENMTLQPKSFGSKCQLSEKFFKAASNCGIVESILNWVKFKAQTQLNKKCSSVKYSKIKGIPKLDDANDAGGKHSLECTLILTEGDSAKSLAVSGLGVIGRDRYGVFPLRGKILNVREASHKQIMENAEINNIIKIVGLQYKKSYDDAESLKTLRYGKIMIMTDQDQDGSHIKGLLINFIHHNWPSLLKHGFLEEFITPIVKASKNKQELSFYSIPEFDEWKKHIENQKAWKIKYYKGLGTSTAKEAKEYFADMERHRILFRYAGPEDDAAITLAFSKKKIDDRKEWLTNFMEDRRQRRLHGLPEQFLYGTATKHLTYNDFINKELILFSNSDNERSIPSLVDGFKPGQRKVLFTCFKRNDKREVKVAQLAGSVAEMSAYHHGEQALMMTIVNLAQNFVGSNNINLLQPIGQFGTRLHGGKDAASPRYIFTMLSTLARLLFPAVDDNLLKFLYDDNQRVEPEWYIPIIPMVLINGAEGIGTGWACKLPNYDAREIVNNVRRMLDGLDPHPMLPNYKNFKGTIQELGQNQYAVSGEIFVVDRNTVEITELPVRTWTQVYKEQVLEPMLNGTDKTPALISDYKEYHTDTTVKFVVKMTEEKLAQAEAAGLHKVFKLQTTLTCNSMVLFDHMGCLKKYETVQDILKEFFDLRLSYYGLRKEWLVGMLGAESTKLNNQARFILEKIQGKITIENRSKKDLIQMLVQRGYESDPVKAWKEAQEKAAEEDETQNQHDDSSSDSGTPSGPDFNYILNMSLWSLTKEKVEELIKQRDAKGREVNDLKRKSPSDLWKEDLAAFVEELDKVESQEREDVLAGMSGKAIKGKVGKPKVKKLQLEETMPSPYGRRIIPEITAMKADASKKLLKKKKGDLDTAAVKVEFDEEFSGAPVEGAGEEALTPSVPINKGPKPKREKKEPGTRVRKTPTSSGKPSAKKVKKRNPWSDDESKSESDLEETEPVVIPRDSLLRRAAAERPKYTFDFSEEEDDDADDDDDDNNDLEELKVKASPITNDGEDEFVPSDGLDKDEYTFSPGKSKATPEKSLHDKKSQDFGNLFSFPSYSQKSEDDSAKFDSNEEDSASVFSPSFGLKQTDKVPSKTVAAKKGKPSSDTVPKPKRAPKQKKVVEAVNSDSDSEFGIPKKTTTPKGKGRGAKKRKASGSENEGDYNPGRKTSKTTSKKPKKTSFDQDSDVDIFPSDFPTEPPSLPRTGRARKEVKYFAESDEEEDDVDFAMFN
In short: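 Supercoiled pBR322 (250 ng) with test compound in reaction buffer. Started by adding diluted human Topo IIβ, incubated 30 min at 37 °C, quenched with loading buffer. Topoisomers separated on 1% agarose in 1× TBE (20 V, 18 h) and visualised by ethidium bromide staining. ETP and ICRF-187 were included as references.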

[11] = target: T1, Topo IIα; experiment: kDNA decatenation assay; assay type: biochemical; details: gel
In short: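 Commercial kit protocol: 250 ng kDNA with test compound in reaction buffer; started by adding diluted human Topo IIα; 30 min at 37 °C; stopped with loading buffer. Products resolved on 1% agarose in 1xTBE, 20 V for 18 h, EtBr-stained, destained in water, imaged. Catenated versus decatenated kDNA judged by migration.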

[12] = system: all investigated cell lines, including HEK293; experiment: MTT drug sensitivity assay, statement over all cell lines; assay type: cell-based; details: Homo sapiens, HEK293, 72 h, read-out: IC50 for all investigated cell lines
In short: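 Cells were exposed to test compound at 0–50 µM for 72 h. Lines: A549 and MCF-7 (RPMI-1640), HCT-116 and U-2 OS (McCoy's 5A), U-87 MG (MEM), HEK293 (DMEM); all with 10% FBS, 37 °C, 5% CO2. MTT (0.4 mg/ml in PBS) for 3 h at 37 °C; formazan dissolved in DMSO; A540. ETP and m-AMSA as references; independent triplicate.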

[13] = system: HCT-116; experiment: Annexin V-FITC/7-AAD apoptosis assay; assay type: cell-based, human; details: for Necrosis activation HCT-116: statistically significant, **p < 0.001
[14] = system: MCF-7; experiment: MTT drug sensitivity assay; assay type: cell-based; details: Homo sapiens, MCF7, 72 h, read-out: In vitro growth inhibitory activity (IC50 ± SD) MCF-7
In short: as §1

[15] = system: U-87 MG; experiment: MTT drug sensitivity assay; assay type: cell-based; details: Homo sapiens, 72 h, read-out: In vitro growth inhibitory activity (IC50 ± SD) U-87 MG
In short: as §1

[16] = target: T2, human Topo IIβ; experiment: kDNA decatenation assay; assay type: biochemical; details: gel
In short: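 Decatenation: 250 ng kDNA was mixed with test compound in reaction buffer. The reaction was started with diluted human Topo IIβ and run for 30 min at 37 °C, then stopped with loading buffer. Products were resolved on a 1% agarose gel in 1× TBE at 20 V for 18 h and stained with ethidium bromide. ETP and ICRF-187 were references.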

[17] = target: T1, Topo IIα; experiment: DNA cleavage assay; assay type: biochemical; details: for Stabilisation of Topo IIα/DNA cleavage complex (linear pBR322 plasmid): gel, ETP 100 µM
In short: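 Reaction mix as for the human Topo IIα relaxation assay (plasmid DNA, test compound, reaction buffer), but with fivefold more enzyme. Reaction started by adding human Topo IIα, then 10 min at 37 °C. Products separated by agarose gel electrophoresis in 1× TBE containing EtBr (1 µg/ml), and linear plasmid scored on the gel.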

[18] = system: A549; experiment: MTT drug sensitivity assay; assay type: cell-based; details: Homo sapiens, A549, 72 h, read-out: In vitro growth inhibitory activity (IC50 ± SD) A549
In short: as §1

[19] = system: HCT-116; experiment: Cell cycle analysis; assay type: cell-based, human; details: equitoxic concentrations, 24 and 48 h
[20] = system: MCF-7; experiment: Cell cycle analysis; assay type: cell-based, human; details: 48 h exposure, equitoxic concentration, p < 0.00001
[21] = system: HCT-116; experiment: BrdU incorporation assay; assay type: cell-based, human; details: equitoxic (IC50) concentration, 24 or 48 h
[22] = system: A549; experiment: BrdU incorporation assay; assay type: cell-based, human; details: equitoxic (IC50) concentration, 24 or 48 h
[23] = system: A549; details: reference, 50 µM added 15 min before end of incubation
[24] = system: HCT-116; details: reference, 50 µM added 15 min before end of incubation
[25] = system: MCF-7; details: read-out: IC50 cytotoxic activity MCF-7; 72 h ref 51; cited from earlier work
[26] = system: A549; details: read-out: IC50 cytotoxic activity A549; 72 h ref 51; cited from earlier work
[27] = concentration series up to highest concentration tested

## c1coc(-c2ccc3c(c2)[nH]c2cc(-c4ccco4)ccc23)c1 [Compound 27a, 2,7-Di(2-furyl)-9H-carbazole]
[1]
  IC50: 220 ± 40 nM
[2]
  Colony-forming ability HCT-116: reduced the colony number
[3]
  Increase in fraction of apoptotic cells compared to control A549: eightfold increase
[4]
  Colony-forming ability A549: reduced the colony number
[5]
  IC50: 190 ± 70 nM
[6]
  IC50: 370 ± 50 nM
[7]; highest tested concentrations
  Inhibition of Topo IIα-mediated pBR322 relaxation: moderately affected
[8]
  Caspase-3/7 activation, increase compared to control A549: 3.4 fold
[9]
  TUNEL-positive cells HCT-116: most massive effect
[10]; highest tested concentrations
  Inhibition of Topo IIβ-mediated pBR322 relaxation: moderately affected
[11]; [27]
  Inhibition of Topo IIα-mediated kDNA decatenation: either completely inhibited decatenation only at the highest concentration tested, or partially inhibited the decatenation of higher-order catenates
[12]
  IC50: < 1000 nM
[13]; Annexin V/7-AAD
  Increase in fraction of apoptotic cells compared to control HCT-116: eightfold increase
[13]
  Necrosis activation HCT-116: slightly activated necrosis
[14]
  IC50: 790 ± 210 nM
[15]
  IC50: 450 ± 150 nM
[16]; 100 µM
  Inhibition of Topo IIβ-mediated kDNA decatenation: completely inhibited decatenation
[17]
  Stabilisation of Topo IIα/DNA cleavage complex (linear pBR322 plasmid): do not stabilise the covalent cleavage complex
[18]
  IC50: 260 ± 120 nM

## c1coc(-c2ccc3[nH]c4ccc(-c5ccco5)cc4c3c2)c1 [Compound 36a, 3,6-Di(2-furyl)-9H-carbazole]
[1]
  IC50: 480 ± 60 nM
[2]
  Colony-forming ability HCT-116: reduced the colony number
[4]
  Colony-forming ability A549: reduced the colony number
[5]
  IC50: 1650 ± 130 nM
[6]
  IC50: 990 ± 180 nM
[7]; from relaxation gels with both isoforms
  Isoform selectivity of relaxation inhibition (Topo IIα vs Topo IIβ): selectively inhibits the relaxation activity of Topo IIα
[7]; 20–100 µM
  Inhibition of Topo IIα-mediated pBR322 relaxation: fully inhibited DNA relaxation
[8]
  Caspase-3/7 activation, increase compared to control A549: 5.7 fold
[10]; 20–100 µM
  Inhibition of Topo IIβ-mediated pBR322 relaxation: did not impact Topo IIβ activity
[11]; 4–100 µM
  Inhibition of Topo IIα-mediated kDNA decatenation: effective and concentration-dependent inhibition
[19]
  Cell cycle effect HCT-116 (G0/G1 phase): time-dependent increase in the number of cells in the G0/G1 phase
[14]
  IC50: 1390 ± 290 nM
[15]
  IC50: 2190 ± 300 nM
[16]; highest concentration tested
  Inhibition of Topo IIβ-mediated kDNA decatenation: partially inhibiting decatenation only at the highest concentration tested
[17]; co-treatment with ETP, Topo IIα
  Effect on ETP-induced DNA cleavage (linear plasmid): reduced the level of linear plasmid
[17]
  Stabilisation of Topo IIα/DNA cleavage complex (linear pBR322 plasmid): do not stabilise the covalent cleavage complex
[18]
  IC50: 930 ± 150 nM

## c1csc(-c2ccc3[nH]c4ccc(-c5cccs5)cc4c3c2)c1 [Compound 36b, 3,6-Di(2-thienyl)-9H-carbazole]
[1]
  IC50: 270 ± 110 nM
[20]
  Cells in G0/G1 phase MCF-7: 59.85 ± 2.15%
[4]
  Colony-forming ability A549: lower inhibitory activity
[5]
  IC50: 320 ± 110 nM
[21]
  Decrease in BrdU-positive cells HCT-116: ~3.5 fold
[6]
  IC50: 710 ± 60 nM
[7]; highest tested concentrations
  Inhibition of Topo IIα-mediated pBR322 relaxation: moderately affected
[8]
  Caspase-3/7 activation, increase compared to control A549: 2.5 fold
[22]
  Decrease in BrdU-positive cells A549: approximately 4 fold
[10]; highest tested concentrations
  Inhibition of Topo IIβ-mediated pBR322 relaxation: moderately affected
[11]; [27]
  Inhibition of Topo IIα-mediated kDNA decatenation: either completely inhibited decatenation only at the highest concentration tested, or partially inhibited the decatenation of higher-order catenates
[13]
  Necrosis activation HCT-116: slightly activated necrosis
[14]
  IC50: 830 ± 210 nM
[15]
  IC50: 1400 ± 240 nM
[17]
  Stabilisation of Topo IIα/DNA cleavage complex (linear pBR322 plasmid): do not stabilise the covalent cleavage complex
[18]
  IC50: 600 ± 100 nM

## COc1cc([C@@H]2c3cc4c(cc3[C@@H](O[C@@H]3O[C@@H]5CO[C@@H](C)O[C@H]5[C@H](O)[C@H]3O)[C@H]3COC(=O)[C@H]23)OCO4)cc(OC)c1O [Etoposide, etoposide, reference compound]
[1]
  IC50: 390 ± 10 nM
[6]
  IC50: 610 ± 40 nM
[14]
  IC50: 830 ± 150 nM
[15]
  IC50: 11900 ± 1310 nM
[18]
  IC50: 540 ± 210 nM

## N#CC(C#N)=NNc1ccc(OC(F)(F)F)cc1 [FCCP, carbonyl cyanide 4-(trifluoromethoxy)phenylhydrazone]
[23]
  Increase in JC-1 monomers vs control A549: 11 fold
[24]
  Increase in JC-1 monomers vs control HCT-116: 6.3 fold

## C[C@@H](CN1CC(=O)NC(=O)C1)N1CC(=O)NC(=O)C1 [ICRF-187, reference compound]
[7]; reference at 100 µM
  Inhibition of Topo IIα-mediated pBR322 relaxation: completely inhibited relaxation activity
[10]; reference at 100 µM
  Inhibition of Topo IIβ-mediated pBR322 relaxation: relatively lower inhibitory effects
[16]; 100 µM
  Inhibition of Topo IIβ-mediated kDNA decatenation: more significant effect than ETP

## O=C1NC(=S)NC(=O)C1C(=O)Nc1ccccc1 [merbarone]
[25]
  IC50: 83900 ± 3000 nM
[26]
  IC50: 40000 ± 2700 nM
